# PMC5573236 (Oncogene, 2008)
# What was measured:
# LNCaP cells [1] = assay: MTT proliferation assay, LNCaP cells; format: cell-based
# [2] = system: estrogen receptor-α (ERα); conditions: estradiol stimulation; ref Pink and Jordan, 1996; cited from earlier work
# MCF-7 cells = assay: MTT proliferation assay, MCF-7 cells; format: cell-based; conditions: same concentrations as used for Protac-B
# T47D cells = assay: MTT proliferation assay, T47D cells; format: cell-based; conditions: same concentrations as used for Protac-B
# [3] = target: VHL-Elongin B-Elongin C protein complex (Homo sapiens, UniProt P40337+Q15369+Q15370); assay: Fluorescence polarization competitive binding assay with VHL; conditions: FP competition assay; negative control
# LNCaP cells [4] = assay: Cell cycle profile by flow cytometry; format: cell-based; conditions: 72 h, propidium iodide staining
# How it was run: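 LNCaP cells kept at 37 °C, 5% CO2, in phenol-red-free RPMI 1640 with 10% FBS. Plated at 30 000 cells per cm2 and treated from 24–48 h after plating. Trypsinised, pelleted at 250 g for 5 min, fixed in 70% ethanol and held at −20 °C. Just before acquisition, stained with 3.4 mM sodium citrate, 0.3% Triton X-100, propidium iodide 0.1 mg/ml and RNase A 20 μg/ml, then run on a flow cytometer.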
# androgen receptor (AR) = assay: Western blot of AR protein levels in LNCaP cells; format: cell-based; conditions: 72 h, increasing concentrations that inhibited proliferation
# PC-3 cells = assay: MTT proliferation assay, PC-3 cells; format: cell-based; conditions: 72 h, same concentrations as used on LNCaP cells
# How it was run: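 Cells were grown in phenol-red-free RPMI 1640 with 10% FBS, 37 °C, 5% CO2, and seeded at 10 000/well. Test compound or free hormone at matched concentrations was added 24–48 h after plating; the PC-3 exposure was 72 h. MTT read-out: medium removed, DMSO solubilisation, absorbance 550 nm. Single triplicate experiment, representative of three.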
compound,measurement,setting,value
"C[C@]12CCC(=O)C[C@@H]1CC[C@@H]1[C@@H]2CC[C@]2(C)[C@@H](O)CC[C@@H]12 [DHT, dihydroxytestosterone]",effect on LNCaP cell proliferation,LNCaP cells [1]; DHT used at the IC50 of Protac-A (12.5 μM),no effect
"C[C@]12CC[C@@H]3c4ccc(O)cc4CC[C@H]3[C@@H]1CC[C@@H]2O [estradiol, 17β-estradiol]",decrease in ERα levels,[2],approximately 50%
same,effect on proliferation of MCF-7 cells,MCF-7 cells,no effect
same,effect on proliferation of T47D cells,T47D cells,no effect
H-Leu-Ala-Ala-Tyr-Ile-Gly-Gly-[D-Arg]9-OH [mutant pentapeptide-G-G-(Arg)9],binding to VHL,[3],did not detectably bind
Leu-Ala-Pro(OH)-Tyr-Ile-Gly-Gly-(D-Arg)9 [Protac-AA],cell cycle effect in LNCaP cells,LNCaP cells [4],cell cycle arrest in G1
same,"increase of activity (IC50, LNCaP) over Protac-A",LNCaP cells [1]; 72 h and 144 h,three to seven
same,AR protein levels in LNCaP cells,androgen receptor (AR),reduced
same,effect on proliferation of PC-3 cells,PC-3 cells,not affected
